Only some compounds are listed: those with a hit (about 5.7% of all), similar ones and a draw of the others.
T cruzi repl: inhibitors of intracellular T. cruzi growth, primary screen, luminescence, NIH3T3 host cells; inhibition, % (test concentration not listed); T. cruzi beta-gal in NIH3T3, 90 h; hit rate 1.4% among 300,000;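 active = mean inhibition across valid replicates above about 55%, limit read from the data; inconclusive = mean below that limit but half or more replicates reach it; inactive = mean below it, under half of replicates reach it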;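 note: signal also drops with host cell toxicity which is not excluded here; higher percent means less beta-gal luminescence so fewer parasites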
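Incubation – ≥90 h infection period, 3 h prior cell attachment · System – NIH/3T3 fibroblasts plus reporter T. cruzi · Doses – compound pinned at 50 nL/well, DMSO · Read-out basis – percent inhibition of parasite-derived β-gal signal · Signal – luminescent β-galactosidase signal after 60 min lysis · Also added – 5000 T. cruzi trypomastigotes/well · Medium – Low-serum DMEM with 2% FBS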
Beta cell apopt: inhibitors of cytokine-induced beta cell apoptosis, primary screen, luminescence | INS-1E cytokine-induced death, ATP luminescence, 48 h; percent of positive-control rescue, neutral wells zero | hit rate 0.8% among 300,000 | protection from apoptosis, % (no concentration beside the values) | AID 435005, 2010;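 active = Every replicate reaches about 75%, or at least half do and their mean reaches it too, limit read from the data; inconclusive = At least half of replicates reach the limit but their mean does not; inactive = Under half of replicates reach the limit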;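 note: higher means more ATP so stronger rescue from cytokine killing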
Mdm2 MdmX PPI: inhibitors of human Mdm2-MdmX association, primary screen, cell-based, luminescence, split luciferase, SaOS-2, uHTS; Protein Mdm4 (Homo sapiens) + E3 ubiquitin-protein ligase Mdm2 (Homo sapiens), …; SaOS-2 split-luciferase Mdm2/MdmX complementation; inhibition, % at 8 µM; hit rate 3% among 330,000;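 active = inhibition of at least 50% at 8 µM in the primary screen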
Target sequence (O15151 whole entry, looked up): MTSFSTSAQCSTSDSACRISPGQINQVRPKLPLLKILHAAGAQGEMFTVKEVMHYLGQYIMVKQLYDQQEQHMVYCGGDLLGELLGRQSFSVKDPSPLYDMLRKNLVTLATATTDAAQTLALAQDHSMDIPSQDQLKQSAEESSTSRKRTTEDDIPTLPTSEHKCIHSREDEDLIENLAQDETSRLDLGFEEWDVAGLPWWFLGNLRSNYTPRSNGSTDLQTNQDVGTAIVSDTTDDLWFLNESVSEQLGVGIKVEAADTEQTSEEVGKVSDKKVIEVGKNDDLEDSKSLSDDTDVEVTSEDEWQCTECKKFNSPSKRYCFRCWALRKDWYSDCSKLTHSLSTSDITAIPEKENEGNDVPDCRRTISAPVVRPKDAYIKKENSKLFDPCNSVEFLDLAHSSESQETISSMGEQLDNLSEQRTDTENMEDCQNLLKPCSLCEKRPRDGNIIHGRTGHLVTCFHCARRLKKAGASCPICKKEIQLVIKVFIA
Target sequence (Q00987 whole entry, looked up): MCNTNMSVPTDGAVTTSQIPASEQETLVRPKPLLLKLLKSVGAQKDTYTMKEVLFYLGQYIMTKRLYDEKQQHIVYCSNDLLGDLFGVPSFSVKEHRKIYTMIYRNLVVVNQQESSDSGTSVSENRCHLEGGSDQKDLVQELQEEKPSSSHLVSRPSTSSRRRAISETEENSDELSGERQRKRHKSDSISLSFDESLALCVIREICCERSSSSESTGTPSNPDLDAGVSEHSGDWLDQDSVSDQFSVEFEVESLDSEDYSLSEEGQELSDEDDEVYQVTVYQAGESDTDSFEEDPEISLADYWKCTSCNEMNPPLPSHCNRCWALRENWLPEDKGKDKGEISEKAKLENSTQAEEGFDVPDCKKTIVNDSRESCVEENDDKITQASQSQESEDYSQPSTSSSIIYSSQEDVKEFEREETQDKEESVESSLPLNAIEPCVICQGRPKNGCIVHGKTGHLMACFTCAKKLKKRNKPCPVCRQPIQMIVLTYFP
CSC inhib: cancer stem cell viability inhibitors, primary screen, luminescence | cancer stem cell-like cells viability | inhibition, % at 7.5 µM | hit rate 1.1% among 300,000; in the data active = inhibition above about 75%; inconclusive = no clear call, values can overlap the other calls; tested in HMLE shEcad cells
Calb FLC: C. albicans growth inhibition with fluconazole, primary screen, CaCi-2 strain, Alamar Blue fluorescence; C. albicans CaCi-2 + fluconazole, 48 h; growth inhibition, % (concentration not given with the values); hit rate 0.57% among 300,000; AID 1979, 2009;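 active = growth inhibition above about 58% in most replicates, limit read from the data, passing the limit was not always enough; inconclusive = exactly half the replicates above a set limit; inactive = most replicates below a set limit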;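 note: all wells also contain fluconazole at 8 µg/ml as a sub-toxic cotreatment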
SKKanGAS inh: S. pyogenes SKKanGAS growth inhibitors in kanamycin, primary screen, streptokinase expression inhibitor project, SKKanGAS strain, BacTiter-Glo luminescence | 6 h | inhibition, % at 7.5 µM | hit rate 1.3% among 300,000;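 active = mean replicate score, as percent of positive control median, at least 50; inconclusive = mean below 50 but one replicate at or above 50; inactive = mean and every replicate below 50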;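 note: strain carries kanamycin resistance gene driven by streptokinase promoter and grows in 40 µg/ml kanamycin; loss of luminescence reflects streptokinase promoter inhibition or plain growth inhibition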
Mdm2 MdmX conf: Mdm2-MdmX complex disruptors, retested hits, confirmation, luminescence, single concentration; Mdm2-MdmX binding, luminescent assay; hit rate 55% among 10,000; AID 489028, 2010; shares compounds with Mdm2 MdmX PPI; inhibition, % at 8 µM; in the data active = inhibition above about 40%
FLuc counter: full-length luciferase signal inhibition, confirmation, counter-screen for Mdm2/MdmX interaction inhibitor project, cell-based, single concentration, SaOS-2 | shares compounds with Mdm2 MdmX PPI | SaOS-2 full-length luciferase counterscreen, luminescence | inhibition, % at 8 µM | hit rate 77% among 6,200;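 active = mean inhibition at 8 µM reaching about 37%, which flags the compound as non-specific, limit read from the data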;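 note: p53-null SaOS-2 cells with luciferase driven by a doxycycline-inducible promoter; compound on cells about two nights before reading with doxycycline added after day one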
Each line names hits and unclear results; the compound was inactive in the other large screens (follow-up assays come after a bar, where shown).

CCn1c2ccccc2c2cc(NC(=O)CNCc3ccccc3OC)ccc21	Mdm2 MdmX PPI 57 | Mdm2 MdmX conf 56 | FLuc counter 81
CCCn1c(=O)c(C(=O)Nc2cccc(C)n2)c(O)c2ccccc21	none (no result: Beta cell apopt)
CC(=O)c1ccc(N2CCN(CC(=O)NC(=O)NCc3ccccc3)CC2)cc1	none (no result: T cruzi repl, CSC inhib, Calb FLC, SKKanGAS inh)
Cc1cccc(NC(=S)N(CCCN2CCCC2)Cc2cccn2Cc2ccc(Cl)cc2)c1	Mdm2 MdmX PPI 54 | Mdm2 MdmX conf inactive | FLuc counter inactive
CCN(CC)CCOc1ccc(/C(=C(/Cl)c2ccccc2)c2ccccc2)cc1	Mdm2 MdmX PPI 69, CSC inhib 101 (no result: Calb FLC) | Mdm2 MdmX conf inactive | FLuc counter 76
Cn1cc(CNC(=O)c2cc(COc3ccc4c(c3)CCCC4)on2)cn1	none
Cc1cccc(NC(=O)c2ccc(Cn3cc(C(F)(F)F)ccc3=O)cc2)c1	none
COc1ccc(NC(=O)Cn2nnc(-c3ccccc3NC(=O)c3ccco3)n2)cc1	Mdm2 MdmX PPI 55 | Mdm2 MdmX conf 56 | FLuc counter inactive
Cc1cc(C)n(CC(C)(O)c2ccccc2)n1 (configuration not stated)	none
COc1cc(/C=N\NC(=O)C(C)(C)O)ccc1OC/C=C/c1ccccc1	none
CS(=O)(=O)NNC(=O)Cn1nnc(-c2ccc(OCc3ccccc3Cl)cc2)n1	none
CC(NCC(O)COCCC12CC3CC(CC(C3)C1)C2)c1ccccc1 (configuration not stated)	T cruzi repl 60, Beta cell apopt 88, Mdm2 MdmX PPI 100, CSC inhib 105 | Mdm2 MdmX conf 99 | FLuc counter 37
Cn1cc(/C=C/C(=O)c2ccccc2)c2ccccc21	none (no result: Beta cell apopt)
O=C(NNc1nc(-c2ccc(Br)cc2)cs1)c1ccco1	none
O=C(Nc1ccc(Oc2ccccc2)nc1)C1CCCCN1Cc1ccco1 (configuration not stated)	Mdm2 MdmX PPI 65 | Mdm2 MdmX conf 76 | FLuc counter 68
Cc1cc(Oc2ncccc2[N+](=O)[O-])c2cc(Cl)ccc2n1	Mdm2 MdmX PPI 56 | Mdm2 MdmX conf inactive
N#C/C(=C\C=C\c1ccccc1)C(=O)Nc1ccccc1	none
Cc1occc1C(=O)N/N=C/c1c(O)ccc2ccccc12	Beta cell apopt 76.4, Mdm2 MdmX PPI 84.4, SKKanGAS inh 94.2 | Mdm2 MdmX conf 83.3 | FLuc counter inactive
O=S(=O)(NCC(c1ccco1)N1CCc2ccccc2C1)c1ccc(Br)cc1 (configuration not stated)	none
CC(Cl)C(=O)N1c2ccccc2CCc2ccccc21 (configuration not stated)	none (no result: Beta cell apopt)
CC(=O)Nc1ccc2nc(-c3ccc(Br)o3)[nH]c2c1	none
COc1ccc(-c2cc(CCC(=O)N3CCN(c4cc(C)ccc4C)CC3)[nH]n2)cc1	none (no result: T cruzi repl, Beta cell apopt, CSC inhib, Calb FLC, SKKanGAS inh)
O=C(NCC1CCCO1)c1cc2c([nH]c3ccccc32)c(-c2cccc(Cl)c2)n1 (configuration not stated)	Mdm2 MdmX PPI 87, SKKanGAS inh 50 | Mdm2 MdmX conf 46 | FLuc counter 60
CCn1c(=O)c2cc(C(=O)Nc3ccccc3OC)sc2c2ccccc21	Mdm2 MdmX PPI 61.4 | Mdm2 MdmX conf inactive | FLuc counter 73.0
CCCCOc1ccc(N2CC(C(=O)NCc3ccco3)CC2=O)cc1 (configuration not stated)	none (no result: CSC inhib)
O=C(Nc1nc(-c2ccccc2)cs1)c1ccc2c(c1)S(=O)(=O)c1ccccc1C2=O	Mdm2 MdmX PPI 74 | Mdm2 MdmX conf inactive
C/C(=N\Nc1cc(C)nc(-c2ccccc2O)n1)c1ccccc1O	Mdm2 MdmX PPI 89, CSC inhib 80, Calb FLC inconclusive, SKKanGAS inh 74 | Mdm2 MdmX conf 82 | FLuc counter 41
COc1ccc(NC(=O)CSc2ncnc3c2sc2ccccc23)c(OC)c1	Mdm2 MdmX PPI 88.3 | Mdm2 MdmX conf inactive
C=CCN(C(=O)Cn1nc(C)n2c(cc3cc(C)ccc32)c1=O)c1ccccc1	none
CCOc1ccc(C(=O)C(CN2CCOCC2)c2ccccc2)cc1 (configuration not stated)	none (no result: Mdm2 MdmX PPI)
Cc1ccc(C)c(CN2C(=O)c3ccccc3S(=O)c3ccc(C(=O)NCCCN4CCCC4)cc32)c1 (configuration not stated)	Mdm2 MdmX PPI 51 | Mdm2 MdmX conf inactive
Cc1cc(NC(=O)CCC(=O)N(CC(=O)NC2CCCC2)c2ccc(Cl)cc2)no1	none
COc1ccc(C(=O)N/N=C/c2ccccc2OC(=O)c2ccccc2)cc1	Beta cell apopt 102, Mdm2 MdmX PPI 53 (no result: CSC inhib) | Mdm2 MdmX conf 41 | FLuc counter 112
Brc1ccc(/C=N/Nc2nc3ccccc3o2)cc1	none
CCN(CC)S(=O)(=O)c1ccc(N/N=C(\C)c2ccc(OC)cc2O)nc1	Beta cell apopt 97, Mdm2 MdmX PPI 57, Calb FLC 91, SKKanGAS inh 82 | Mdm2 MdmX conf inactive
COC(C(=O)Nc1ccnn1C1CCN(C(=O)c2ccc(C=O)cc2)CC1)c1ccccc1 (configuration not stated)	none
O=C(c1ccc(Br)cc1)C(CN1CCOCC1)c1ccccc1 (configuration not stated)	Mdm2 MdmX PPI 91 | Mdm2 MdmX conf 56 | FLuc counter inactive
CC(=O)c1ccc(-c2ccc(C(=O)Nc3nc(-c4ccccn4)cs3)o2)cc1	Mdm2 MdmX PPI 91.4 (no result: T cruzi repl, Calb FLC, SKKanGAS inh) | Mdm2 MdmX conf 86.2 | FLuc counter 40.4
Cc1ccc(C(=O)OCC(=O)N(CC(C)C)c2c(N)n(Cc3ccccc3)c(=O)[nH]c2=O)o1	none (no result: Beta cell apopt)
N#Cc1ccc(-c2csc(NNC(=O)c3ccc(Br)cc3)n2)cc1	Beta cell apopt 78, Mdm2 MdmX PPI 77 (no result: T cruzi repl) | Mdm2 MdmX conf 59 | FLuc counter inactive
Cc1ccc(OCC(=O)Nc2ccc(S(=O)(=O)N3CCOCC3)cc2)c(C)c1	none (no result: Beta cell apopt, CSC inhib)
CC(Oc1ccc(Br)cc1)C(=O)Nc1nc(-c2ccccn2)cs1 (configuration not stated)	T cruzi repl 69, Mdm2 MdmX PPI 80, CSC inhib 89, SKKanGAS inh 87 (no result: Beta cell apopt) | Mdm2 MdmX conf 71 | FLuc counter inactive
O=C1OC(N2C(=O)CC[C@H]2C(=O)Nc2ccc(Br)cc2F)c2ccccc21 (some centres not stated)	none (no result: Beta cell apopt)
CCC(=O)Nc1nc(C)c(-c2csc(Nc3cccc(O)c3)n2)s1	Mdm2 MdmX PPI 73, CSC inhib 77 | Mdm2 MdmX conf inactive
C=C1C(=O)O[C@@H]2C[C@@H](C)[C@@H]3C=CC(=O)[C@@]3(C)[C@@H](OC(C)=O)[C@H]12	T cruzi repl inconclusive, Beta cell apopt 136, Mdm2 MdmX PPI 100, CSC inhib 85 | Mdm2 MdmX conf 100 | FLuc counter 51
c1ccc(CNc2c3ccccc3nc3ccccc23)cc1	T cruzi repl 57.0, Beta cell apopt 98.3, Mdm2 MdmX PPI 69.5 | Mdm2 MdmX conf inactive | FLuc counter 60.8
C=CCCC(=O)Nc1nc(C)c(-c2csc(Nc3ccccc3OC)n2)s1	Mdm2 MdmX PPI 60 | Mdm2 MdmX conf 56 | FLuc counter 56

Source: PubChem
